Results on four compounds are retold here after publication PMC5668642 (Biochemistry and Biophysics Reports, 2015).

For assay [1], the target named is T1, PLCδ1-PH domain (Rattus norvegicus, UniProt P10688).
T1 sequence (P10688 1-131): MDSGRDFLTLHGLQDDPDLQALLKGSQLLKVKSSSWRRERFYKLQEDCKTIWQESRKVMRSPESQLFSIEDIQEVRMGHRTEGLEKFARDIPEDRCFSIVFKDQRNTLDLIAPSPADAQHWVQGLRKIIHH
Put plainly: Competitive surface plasmon resonance assay, PI. Particulars: for inhibition at 5 µM: pH 7.4, read-out: Relative inhibitory activity (%), PI(4,5)P2/PLCδ1-PH. The assay is classed as binding. The method in brief:
(§1)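 L1 chip, 25 °C, 20 mM HEPES pH 7.4, 0.16 M KCl, 30 µL/min. Active surface PC/PE/PS/PIP (57:20:20:3): PI(4,5)P2 for rat PLCδ1-PH (1-131), PI(3,4,5)P3 for human AKT1-PH (1-121) and mouse GRP1-PH (1-127), PI(3,4)P2 for human TAPP1-PH (180-305). BSA-blocked PC/PE/PS reference. Domain (500 nM) preincubated 30 min with compound (0–20 or 0–200 µM). % inhibition from RU at 180 s; IC50 by Langmuir fit; triplicates.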
Background: In SPR one partner is held on a chip, and binding of the other changes the refractive index at the surface.

Assay [2] relates to GFP-tagged PLCδ1-PH domain in A549 cells. Put plainly: Cellular translocation of GFP-tagged PLCδ1-PH domain. The assay is classed as cell-based, Human. Particulars: 0–100 μM, 30 min. The method, boiled down:
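A549 cells grown on coverslips in RPMI-1640 with 10% heat-inactivated FBS and penicillin/streptomycin at 37 °C, 5% CO₂. Transfected 24 h after seeding with GFP-PLCδ1-PH using polyethylenimine in Opti-MEM, then returned to complete medium after 24 h. Cells washed into serum-free medium and exposed to test compound (5–100 µM; DMSO <5%) for 30 min. PBS-washed, fixed in 4% paraformaldehyde for 15 min, and imaged by confocal at 488 nm excitation.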

Assay [3] deals with T1, PLCδ1-PH domain. Put plainly: Competitive protein-to-membrane FRET displacement assay. The assay is classed as binding. The method, boiled down:
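Rat PLCδ1-PH (1-131) is prebound to excess PC/PE/PS/dPE/PI(4,5)P2 (56:20:20:1:3) vesicles (100 µM total lipid) in 20 mM Tris pH 7.4, 0.16 M NaCl, at room temperature. Compound is titrated 0–70 µM. Protein-to-membrane FRET is read at ex 280/em 505 nm, corrected for PC/PE/PS/dPE (59:20:20:1) vesicles, dilution and dPE background. Apparent KI comes from a nonlinear least-squares fit.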

The target of assay [4] is TAPP1-PH domain (Homo sapiens, UniProt Q9HB21). Kind of assay: Competitive surface plasmon resonance assay, PI. The format is binding. Particulars: for inhibition at 5 µM: read-out: Relative inhibitory activity (%), PI(3,4)P2/TAPP1-PH. The method in brief: as §1
Chain of TAPP1-PH domain (Q9HB21 180-305): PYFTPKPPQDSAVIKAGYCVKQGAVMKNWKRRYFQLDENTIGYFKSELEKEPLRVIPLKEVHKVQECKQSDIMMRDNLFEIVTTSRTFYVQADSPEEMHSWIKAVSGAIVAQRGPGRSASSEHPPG
Assay [5] deals with T1, PLCδ1-PH domain. Put plainly: Circular dichroism of PLCδ1-PH domain with compounds. The following applies: PLCδ1-PH 1 μM; 10 mM phosphate, 10 mM NaCl, pH 7.2. The method, boiled down: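 Rat PLCδ1-PH domain (residues 1-131, expressed in E. coli BL21-DE3) is scanned by far-UV CD from 190 to 245 nm, alone and with test compounds present.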
On the technique in general: Circular dichroism is the unequal absorption of left and right circularly polarised light.

Assay [6] addresses T2, AKT1-PH domain (Homo sapiens, UniProt P31749). Put plainly: Isothermal titration calorimetry, AKT1-PH domain. The assay is classed as binding. Particulars: 25 °C. The method, boiled down:
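Human AKT1-PH domain (residues 1–121, E. coli BL21-DE3) in the sample cell at 25 °C, 500 rpm. Titrated with 20 × 2 µL injections of test compound (2 mM) at 2.0 min intervals. ΔG derived as ΔH − TΔS.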

Assay [7] concerns the target T3, GRP1-PH domain (Mus musculus, UniProt O08967).
T3 sequence (O08967 264-380 limits assumed): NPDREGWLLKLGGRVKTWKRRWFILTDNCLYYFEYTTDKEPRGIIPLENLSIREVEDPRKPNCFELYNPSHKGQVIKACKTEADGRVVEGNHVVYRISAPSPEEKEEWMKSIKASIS
Put plainly: Competitive surface plasmon resonance assay, PI. The assay is classed as binding. Particulars: for inhibition at 5 µM: read-out: Relative inhibitory activity (%), PI(3,4,5)P3/GRP1-PH. The method, boiled down:
as §1

Assay [8] deals with T1, PLCδ1-PH domain. Kind of assay: Liposome pull-down assay, PI. The assay is classed as binding. Particulars: protein 50 μM; compound 100 μM; PC/PE/PS/PI(4,5)P2 (57:20:20:3). The method, boiled down:
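Sucrose-loaded PC/PE/PS/PI(4,5)P₂ vesicles made by sonication and extrusion, pelleted at 100,000g, and resuspended in 20 mM Tris pH 7.4 with 100 mM KCl and 5 mM MgCl₂. Rat PLCδ1-PH domain incubated with vesicles (40 µg in 100 µL) for 30 min with 0.3 mg/mL BSA, with or without test compound; PC/PE/PS vesicles as control. Spun at 100,000g for 30 min at 4 °C; supernatant and pellet run on Coomassie-stained SDS-PAGE.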

Assay [9] has as its target T1, PLCδ1-PH domain. Put plainly: Isothermal titration calorimetry, PLCδ1-PH domain. The assay is classed as binding. The following applies: 25 °C; 20 mM HEPES pH 7.4, 0.16 M KCl. The method, boiled down:
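Rat PLCδ1-PH domain (residues 1–131, E. coli BL21-DE3) at 200 μM, dialysed into 20 mM HEPES pH 7.4 with 0.16 M KCl. Titrated at 25 °C, 500 rpm, with 20 × 2 µL injections at 2.0 min intervals of test compound (2 mM) dissolved in the final dialysate. ΔG derived as ΔH − TΔS.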
For orientation: ITC needs no label: the signal is the heat of the interaction.

The target of assay [10] is T2, AKT1-PH domain. Put plainly: Competitive surface plasmon resonance assay, PI. The assay is classed as binding. Particulars: for inhibition at 5 µM: read-out: Relative inhibitory activity (%), PI(3,4,5)P3/AKT1-PH. The method, boiled down:
as §1

Assay [11] addresses T2, AKT1-PH domain. Kind of assay: Liposome pull-down assay, PI. Particulars: protein 50 μM; compound 100 μM; PC/PE/PS/PI(3,4,5)P3 (57:20:20:3). The assay is classed as binding. The method, boiled down:
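Human AKT1-PH (1-121) is incubated 30 min with 40 µg sucrose-loaded, sonicated/extruded vesicles (± compound) in 20 mM Tris pH 7.4, 100 mM KCl, 5 mM MgCl2, 0.3 mg/mL BSA. Vesicles were pelleted beforehand at 100,000g, 4 °C. Bound and free protein are separated at 100,000g, 30 min, 4 °C. Supernatant and pellet are run on Coomassie-stained SDS-PAGE.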

T2 sequence (P31749 1-121): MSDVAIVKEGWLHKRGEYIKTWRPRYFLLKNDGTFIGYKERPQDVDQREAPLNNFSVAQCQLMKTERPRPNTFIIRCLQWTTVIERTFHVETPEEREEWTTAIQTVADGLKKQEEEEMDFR

For `Cn1cc(CO)nn1` [(1-methyl-1H-1,2,3-triazol-4-yl)methanol, reference compound], the “Effect on PLCδ1-PH domain binding to PC/PE/PS/PI(4,5)P2 liposome” value in [1] (competitive SPR, negative control, data not shown) is “did not affect”.
For `O=[N+]([O-])c1ccc(Cn2cc(CO)nn2)cc1` [CIP-1], in [2], the “Displacement of PLCδ1-PH domain from plasma membrane (confocal images)” value is “extent of displacement of PLCδ1-PH domain from PM is lowered”. For the same compound, the Ki (in general, a measure of affinity in units of concentration, obtained from inhibition or displacement) in assay [3] came to 60.4 µM. In addition, the IC50 (in general, the concentration needed to halve the response being measured) is 0.647 ± 0.033 µM in assay [4], 0.113 ± 0.007 µM in assay [1], 0.145 ± 0.011 µM in assay [7] and 0.175 ± 0.021 µM in [10]. The inhibition at 5 µM in assay [4] was found to be 18 ± 2%; in assay [1], 83 ± 4%; in assay [7], 56 ± 3%; in [10], 44 ± 2%. Also, in [5], the “Change in secondary structural pattern of PLCδ1-PH domain (far UV-CD)” value is “almost no change”. In [6], the “ITC titration behaviour with AKT1-PH domain” value is “exothermic reaction with two-step binding mechanism”. Besides, the “Inhibition of PLCδ1-PH domain binding to PI(4,5)P2 containing liposomes (SDS-PAGE)” value in assay [8] is given as “not that efficient in displacing the PLCδ1-PH domain”. Also, the “ITC titration behaviour with PLCδ1-PH domain” value in assay [9] is “exothermic reaction with one-step binding mechanism”. Moreover, the “Inhibition of PI(3,4,5)P3/AKT1-PH domain interaction (SDS-PAGE)” value in assay [11] is reported as “more strongly than compound CIP-4”.
Turning to `OCc1cn(Cc2ccccc2)nn1` [CIP-2], the IC50 in assay [4] is 0.106 ± 0.008 µM; in [1], 0.159 ± 0.011 µM; in assay [7], 0.216 ± 0.009 µM; in assay [10], 0.315 ± 0.032 µM. For the same compound, the inhibition at 5 µM in assay [4] turned out to be 41 ± 4%; in [1], 62 ± 3%; in assay [7], 58 ± 5%; in [10], 55 ± 2%.
`CCOC(=O)Cn1cc(CO)nn1` [CIP-3]: the inhibition at 5 µM in assay [10] came to 4 ± 1%.
